In ChEMBL document CHEMBL1124662, “Antiinflammatory activity of a series of substituted 2,3-dihydro-6-hydroxypyrimido[2,1-f]purine-4,8(1H,9H)-diones” (J Med Chem, 1989):
Where “and” joins values, the source holds several entries; their conditions need not be identical. Identical values can stand only once.

Legend:
Rattus norvegicus [1] = assay: Prophylactic anti-inflammatory activity in adjuvant arthritic rat at 3 mg/kg in noninjected 1 degree paw; format: functional
Summary of the method: (§1)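 Heat-killed Mycobacterium tuberculosis ground and homogenized in paraffin oil (6 mg/mL); 0.1 mL injected into left hind paw. Drug dosed 1 h before challenge, then daily for 21 consecutive days; controls received methylcellulose. Both hind paw volumes measured by plethysmograph immediately and on day 21; % inhibition of Δ paw volume.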

Rattus norvegicus [2] = assay: Prophylactic anti-inflammatory activity in adjuvant arthritic rat at 3 mg/kg in noninjected 2 degree paw; format: functional; summary of the method: as §1
Rattus norvegicus [3] = assay: Prophylactic anti-inflammatory activity in adjuvant arthritic rat at 9 mg/kg in noninjected 2 degree paw; format: functional; summary of the method: as §1
Rattus norvegicus [4] = assay: Prophylactic anti-inflammatory activity in adjuvant arthritic rat at 9 mg/kg in noninjected 1 degree paw; format: functional; summary of the method: as §1
[5] = Inhibition of guinea pig Phosphodiesterase; design: species or system Cavia porcellus
Rattus norvegicus [6] = assay: Prophylactic oral administration in adjuvant arthritic rat model at 27 mg/kg in noninjected 2 degree paw; format: functional; summary of the method: as §1
Rattus norvegicus [7] = assay: Prophylactic anti-inflammatory activity in adjuvant arthritic rat at 27 mg/kg in noninjected 1 degree paw; format: functional; summary of the method: as §1
Cyclooxygenase = target: T1, Cyclooxygenase (Rattus norvegicus, UniProt P35355+Q63921); assay: Inhibitory activity against Prostaglandin G/H synthase in an in vitro rat neutrophil assay; format: protein assay
T1 sequence (P35355 whole entry): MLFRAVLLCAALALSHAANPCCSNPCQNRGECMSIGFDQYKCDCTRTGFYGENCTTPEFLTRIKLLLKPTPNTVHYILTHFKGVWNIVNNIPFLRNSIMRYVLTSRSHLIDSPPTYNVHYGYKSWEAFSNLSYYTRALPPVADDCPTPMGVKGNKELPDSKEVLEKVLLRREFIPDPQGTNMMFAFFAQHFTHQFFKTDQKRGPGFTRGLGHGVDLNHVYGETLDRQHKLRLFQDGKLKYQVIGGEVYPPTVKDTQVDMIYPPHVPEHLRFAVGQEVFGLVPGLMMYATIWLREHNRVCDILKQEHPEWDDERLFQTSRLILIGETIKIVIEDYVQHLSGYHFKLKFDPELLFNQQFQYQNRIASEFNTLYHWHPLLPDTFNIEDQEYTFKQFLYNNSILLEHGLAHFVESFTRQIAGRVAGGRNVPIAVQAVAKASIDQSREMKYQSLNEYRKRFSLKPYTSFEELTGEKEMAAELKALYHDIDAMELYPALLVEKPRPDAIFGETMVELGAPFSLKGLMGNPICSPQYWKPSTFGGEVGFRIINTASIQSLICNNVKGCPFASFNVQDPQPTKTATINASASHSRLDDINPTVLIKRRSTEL
T1 sequence (Q63921 whole entry): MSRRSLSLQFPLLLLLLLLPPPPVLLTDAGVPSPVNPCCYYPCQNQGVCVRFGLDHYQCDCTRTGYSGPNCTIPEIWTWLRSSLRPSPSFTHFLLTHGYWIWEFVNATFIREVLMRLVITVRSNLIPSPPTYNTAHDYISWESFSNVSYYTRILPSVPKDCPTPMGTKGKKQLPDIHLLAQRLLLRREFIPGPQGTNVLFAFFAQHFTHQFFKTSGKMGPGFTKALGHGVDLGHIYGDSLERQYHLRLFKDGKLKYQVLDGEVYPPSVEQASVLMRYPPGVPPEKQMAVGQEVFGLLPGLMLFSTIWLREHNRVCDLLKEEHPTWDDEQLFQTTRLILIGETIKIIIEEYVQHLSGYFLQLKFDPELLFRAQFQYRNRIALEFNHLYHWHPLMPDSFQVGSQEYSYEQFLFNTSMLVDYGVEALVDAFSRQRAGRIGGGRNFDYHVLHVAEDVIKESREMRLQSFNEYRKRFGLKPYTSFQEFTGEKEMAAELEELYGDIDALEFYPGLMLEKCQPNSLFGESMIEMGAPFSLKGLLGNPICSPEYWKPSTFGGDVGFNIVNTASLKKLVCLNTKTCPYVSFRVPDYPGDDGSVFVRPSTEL

Rattus norvegicus [8] = assay: Anti-inflammatory activity against reverse passive […] reaction-synovitis in rat at 100 mg/kg oral dose; format: functional
Summary of the method: (§2)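 Lewis rats dosed orally with drug or placebo 1 h before iv bovine serum albumin in saline, then 0.54 mg rabbit anti-BSA antibody intraarticular in one knee, saline in the other, under light anesthesia. Second oral dose at 3 h; the dose used is the total given before and after induction.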

[9] = Therapeutic oral administration in adjuvant arthritic rat model at 25 mg/kg in noninjected 2 degree paw; format: ADME, organism-based; design: dose 25 mg/kg, route oral
Summary of the method: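 Adjuvant arthritis (heat-killed M. tuberculosis in paraffin oil, 6 mg/mL, 0.1 mL into left hind paw) left to develop 7 days before first oral dose; treatment continued 35 days. Controls given methylcellulose; hind paw volumes measured by plethysmograph as Δ paw volume; % inhibition.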

Rattus norvegicus [10] = assay: Prophylactic anti-inflammatory activity in adjuvant arthritic rat at 27 mg/kg in noninjected 2 degree paw; format: functional; summary of the method: as §1
Rattus norvegicus [11] = assay: Prophylactic antiinflammatory activity against adjuvant arthritic rat at dose of 50 mg/kg in noninjected 2 degree paw.; format: functional; summary of the method: as §1
Rattus norvegicus [12] = assay: Prophylactic antiinflammatory activity against adjuvant arthritic rat at dose of 25 mg/kg in noninjected 2 degree paw.; format: functional; summary of the method: as §1
Rattus norvegicus [13] = assay: Prophylactic antiinflammatory activity against adjuvant arthritic rat at dose of 25 mg/kg in noninjected 1 degree paw.; format: functional; summary of the method: as §1
Rattus norvegicus [14] = assay: Antiinflammatory activity against reverse passive Arthus reaction-synovitis in rat at dose of 50 mg/kg per orally.; format: functional; settings: po; summary of the method: as §2
Rattus norvegicus [15] = assay: Prophylactic antiinflammatory activity against adjuvant arthritic rat at dose of 50 mg/kg in noninjected 1 degree paw.; format: functional; summary of the method: as §1
Rattus norvegicus [16] = assay: Prophylactic anti-inflammatory activity in adjuvant arthritic rat at 12.5 mg/kg in noninjected 2 degree paw; format: functional; summary of the method: as §1
Rattus norvegicus [17] = assay: Prophylactic anti-inflammatory activity in adjuvant arthritic rat at 12.5 mg/kg in noninjected 1 degree paw; format: functional; summary of the method: as §1
Rattus norvegicus [18] = assay: Prophylactic oral administration in adjuvant arthritic rat model at 25 mg/kg in noninjected 2 degree paw; format: functional; summary of the method: as §1
Rattus norvegicus [19] = assay: Prophylactic anti-inflammatory activity in adjuvant arthritic rat at 25 mg/kg in noninjected 1 degree paw; format: functional; summary of the method: as §1
Rattus norvegicus [20] = assay: Prophylactic anti-inflammatory activity in adjuvant arthritic rat at 25 mg/kg in noninjected 2 degree paw; format: functional; summary of the method: as §1
Rattus norvegicus [21] = assay: Prophylactic anti-inflammatory activity in adjuvant arthritic rat at 50 mg/kg in noninjected 1 degree paw; format: functional; summary of the method: as §1
Rattus norvegicus [22] = assay: Prophylactic anti-inflammatory activity adjuvant arthritic rat at 50 mg/kg in noninjected 2 degree paw; format: functional; summary of the method: as §1
Rattus norvegicus [23] = assay: Prophylactic anti-inflammatory activity in adjuvant arthritic rat at 45 mg/kg in noninjected 1 degree paw; format: functional; summary of the method: as §1
Rattus norvegicus [24] = assay: Prophylactic anti-inflammatory activity in adjuvant arthritic rat at 45 mg/kg in noninjected 2 degree paw; format: functional; summary of the method: as §1
Rattus norvegicus [25] = assay: Anti-inflammatory activity against reverse passive […] reaction-synovitis in rat at 50 mg/kg oral dose; format: functional; summary of the method: as §2
Rattus norvegicus [26] = assay: Prophylactic anti-inflammatory activity in adjuvant arthritic rat at 6.25 mg/kg in noninjected 1 degree paw; format: functional; summary of the method: as §1
Rattus norvegicus [27] = assay: Prophylactic anti-inflammatory activity in adjuvant arthritic rat at 6.25 mg/kg in noninjected 2 degree paw; format: functional; summary of the method: as §1

SMILES | inhibition in vivo at 50 mg/kg (Rattus norvegicus [11]) | inhibition in vivo at 25 mg/kg (Rattus norvegicus [12]) | inhibition in vivo at 25 mg/kg (Rattus norvegicus [13]) | inhibition in vivo at 50 mg/kg (Rattus norvegicus [14]) | inhibition in vivo at 50 mg/kg (Rattus norvegicus [15]) | inhibition in vivo at 12.5 mg/kg (Rattus norvegicus [17]) | further results
CC(C)=CCc1c(O)n(Cc2ccccc2)c2nc3c(n2c1=O)C(=O)N(C)CN3C |  |  |  |  |  |  | inhibition in vivo at 3 mg/kg (Rattus norvegicus [1]): 17%; inhibition in vivo at 3 mg/kg (Rattus norvegicus [2]): 47%; inhibition in vivo at 9 mg/kg (Rattus norvegicus [3]): 65%; inhibition in vivo at 9 mg/kg (Rattus norvegicus [4]): 33%; IC50 [5]: 37 µM and 200 µM; ED50 (Rattus norvegicus [6]): 6.02 mg/kg; inhibition in vivo at 27 mg/kg (Rattus norvegicus [7]): 54%; IC50 (Cyclooxygenase): 6 µM; inhibition in vivo at 100 mg/kg (Rattus norvegicus [8]): 20%; ED50 [9]: 15 mg/kg; inhibition in vivo at 27 mg/kg (Rattus norvegicus [10]): 92%
CCCc1c(O)n(Cc2ccccc2)c2nc3c(n2c1=O)C(=O)N(C)CN3C | 70% | 65% | 24% | 45% | 38% | 16% | inhibition in vivo at 12.5 mg/kg (Rattus norvegicus [16]): 38%
COc1ccc(Cn2c(O)c(CC=C(C)C)c(=O)n3c4c(nc23)N(C)CN(C)C4=O)cc1 |  | 69% | 45% |  |  | 40% | ED50 (Rattus norvegicus [18]): 14 mg/kg; inhibition in vivo at 12.5 mg/kg (Rattus norvegicus [16]): 63%
CC(C)=CCc1c(O)n(Cc2ccc(F)cc2)c2nc3c(n2c1=O)C(=O)N(C)CN3C |  | 49% |  | 18% |  |  | inhibition in vivo at 25 mg/kg (Rattus norvegicus [19]): 24%; ED50 [9]: 7.6 mg/kg
CN1CN(C)c2nc3n(Cc4ccccc4)c(O)c(CCO)c(=O)n3c2C1=O |  |  |  | 8% |  |  | 
C/C=C/Cc1c(O)n(Cc2ccccc2)c2nc3c(n2c1=O)C(=O)N(C)CN3C | 71% | 40% | 24% | 0% | 44% | 20% | 
C#CCc1c(O)n(Cc2ccccc2)c2nc3c(n2c1=O)C(=O)N(C)CN3C | 13% | 21% | 35% | 6% | 36% |  | 
CN1CN(C)c2nc3n(Cc4ccc(F)cc4)c(O)cc(=O)n3c2C1=O |  |  |  | 9% |  | 22% | inhibition in vivo at 25 mg/kg (Rattus norvegicus [20]): 24%; inhibition in vivo at 25 mg/kg (Rattus norvegicus [19]): 36%; inhibition in vivo at 50 mg/kg (Rattus norvegicus [21]): 37%; inhibition in vivo at 50 mg/kg (Rattus norvegicus [22]): 46%; inhibition in vivo at 12.5 mg/kg (Rattus norvegicus [16]): 21%
CSc1c(O)n(Cc2ccccc2)c2nc3c(n2c1=O)C(=O)N(C)CN3C | 61% |  |  | 10% | 33% |  | 
CN(C)/C=c1\c(=O)n(Cc2ccccc2)c2nc3c(n2c1=O)C(=O)N(C)CN3C |  |  |  | 27% |  |  | 
CC(C)CCc1c(O)n(Cc2ccccc2)c2nc3c(n2c1=O)C(=O)N(C)CN3C |  |  |  |  |  |  | inhibition in vivo at 45 mg/kg (Rattus norvegicus [23]): 23%; inhibition in vivo at 45 mg/kg (Rattus norvegicus [24]): 51%
CN1CN(C)c2nc3n(Cc4ccccc4)c(O)c(C(=O)Nc4ccccc4)c(=O)n3c2C1=O | 23% |  |  |  | -21% |  | 
Cc1c(O)n(Cc2ccccc2)c2nc3c(n2c1=O)C(=O)N(C)CN3C | 69% | 22% | 0% | 0% | 46% | 0% | inhibition in vivo at 12.5 mg/kg (Rattus norvegicus [16]): 36%
CCCc1c(O)n(Cc2cccs2)c2nc3c(n2c1=O)C(=O)N(C)CN3C |  | 51% | 20% |  |  | 20% | inhibition in vivo at 12.5 mg/kg (Rattus norvegicus [16]): 13%
CN1CN(C)c2nc3n(Cc4ccccc4)c(O)cc(=O)n3c2C1=O |  |  |  |  |  |  | inhibition in vivo at 50 mg/kg (Rattus norvegicus [25]): 0%
CCCc1c(O)n(Cc2ccc(F)cc2)c2nc3c(n2c1=O)C(=O)N(C)CN3C |  | 56% | 0% | 0% |  |  | 
CN1CN(C)c2nc3n(Cc4ccccc4)c(=O)/c(=C\O)c(=O)n3c2C1=O | 32% |  |  | 34% | 6% |  | 
C=CCc1c(O)n(Cc2ccc(F)cc2)c2nc3c(n2c1=O)C(=O)N(C)CN3C | 49% |  |  | 40% | 10% |  | 
CN1CN(C)c2nc3n(Cc4ccccc4)c(O)c(Cc4ccccc4)c(=O)n3c2C1=O | 63% | 49% | 34% | 5% | 46% |  | 
CN1CN(C)c2nc3n(Cc4ccccc4)c(O)c(Sc4ccccc4)c(=O)n3c2C1=O | 23% |  |  |  | 15% |  | 
CN1CN(C)c2nc3n(Cc4ccccc4)c(O)c(C4C=CCCC4)c(=O)n3c2C1=O (centres undefined) | 13% | 15% | 12% | 16% | 13% | 9% | inhibition in vivo at 12.5 mg/kg (Rattus norvegicus [16]): 6%
C/C(=C/Cc1c(O)n(Cc2ccccc2)c2nc3c(n2c1=O)C(=O)N(C)CN3C)C(F)(F)F |  | 74% | 45% | 25% |  | 47% | ED50 (Rattus norvegicus [18]): 8.8 mg/kg; inhibition in vivo at 6.25 mg/kg (Rattus norvegicus [26]): 33%; inhibition in vivo at 6.25 mg/kg (Rattus norvegicus [27]): 60%; inhibition in vivo at 12.5 mg/kg (Rattus norvegicus [16]): 64%; ED50 [9]: 4 mg/kg
CC(C)=CCSc1cc(=O)n2c3c(nc2n1Cc1ccccc1)N(C)CN(C)C3=O |  | 8% | -16% |  |  |  | 
CCOC(=O)Cc1c(O)n(Cc2ccccc2)c2nc3c(n2c1=O)C(=O)N(C)CN3C |  | 20% | 18% | 14% |  |  | 
Cn1c(=O)c2[nH]cnc2n(C)c1=O [AMINOPHYLLINE] |  |  |  |  |  |  | IC50 [5]: 30 µM
